Measurements gathered from unrelated publications.
Lines come from different studies, so protocols differ.
Target: Serine/threonine-protein kinase D1 (PRKD1, Homo sapiens, UniProt Q15139)

SMILES	effect on	action	technique	tested at	endpoint	result
CC(C)(C)C(=O)c1sc(NC2CCCCC2)nc1N	enzyme activity	inhibitor		10 µM	remaining activity	85%
CNc1cccc2cc(C(=O)Nc3ccc(C(=O)O)cc3)c(=O)[nH]c12	enzyme activity	inhibitor		10 µM	inhibition	-3.9%
Oc1cccc(-c2nc(N3CCOCC3)c3oc4ncccc4c3n2)c1	enzyme activity	inhibitor		10 µM	remaining activity	120%
CC(C)(O)[C@H]1CC[C@H](Nc2ccc3ncc(-c4cccc(C(F)(F)F)c4)n3n2)CC1	enzyme activity	inhibitor		1 µM	remaining activity	99.5%
CCCCNc1ncc2c(-c3ccc(F)cc3)nn(C[C@H]3CC[C@H](N)CC3)c2n1	target engagement in cells	inhibitor	chemoproteomics	20 mM	inhibition	25%
CC(=O)N1CCC(c2ccc(C(=O)NC3=NCCN3)cc2C(F)(F)F)CC1	cell-free assay		competition with immobilised ligand	1 µM	remaining binding	100%
O=C1NC(=O)c2cc(Nc3ccc(F)cc3)c(Nc3ccc(F)cc3)cc21	cell-free assay			0.5 µM	remaining signal	92.2%
O=c1nc(-c2ccccn2)sc2ccccc12	binding		competition with immobilised ligand	1 µM	remaining binding	100%
CC(C)c1ccc(NC(=O)c2cccs2)c(-c2nc3ccccc3[nH]c2=O)c1	enzyme activity	inhibitor		1 µM	activity vs control	97%
Cc1ccc(Nc2nccc(N(C)c3ccc4c(C)n(C)nc4c3)n2)cc1S(N)(=O)=O	enzyme activity	inhibitor		10 µM	inhibition	23%
c1ccc(CNc2nc(N3CCOc4ccccc43)nc3c2CCCC3)cc1	target engagement in cells	inhibitor	chemoproteomics	20 mM	inhibition	-8.8%
Cc1c(NC(=O)c2cc(C(N)=O)nc3cc(F)ccc23)c(C(F)(F)F)nn1Cc1ccc(C(C)(C)C)cc1	cell-free assay		competition with immobilised ligand	1 µM	remaining binding	100%
FC(F)(F)Oc1cccc(-c2cnc3ccc(-c4ccncc4)nn23)c1	enzyme activity	inhibitor	radiometric	5 µM	activity vs control	158%
O=C(Nc1cnn(-c2csc(C(=O)NC3COC3)c2)c1)Nc1c(F)cccc1Cl	enzyme activity	inhibitor		5 µM	remaining activity	90.7%
COc1cc(Nc2cnc(C#N)c(O[C@H](C)CN(C)C)n2)ncc1-c1cnn(C)c1	enzyme activity	inhibitor	radiometric	1 µM	remaining activity	106%
Cn1cnc(Br)c1C1=CN(c2ncnc3[nH]cnc23)CCS1	enzyme activity	inhibitor	radiometric	50 nM	inhibition	21.4%
Cn1c2ccccc2c2c3c(c4c5ccccc5n(CCC#N)c4c21)CNC3=O	cell-free assay			0.5 µM	remaining signal	17.3%

SMILES	effect on	action	technique	tested at	endpoint	result
CC(C)(C)c1nc(-c2cccc(NS(=O)(=O)c3c(F)cccc3F)c2F)c(-c2ccnc(N)n2)s1	enzyme activity	inhibitor	radiometric	1 µM	remaining activity	33%
CCCS(=O)(=O)Nc1ccc(F)c(C(=O)c2c[nH]c3ncc(-c4ccc(Cl)cc4)cc23)c1F	enzyme activity	inhibitor		1 µM	inhibition	< 10%
Cc1sc(C(=O)NC2COC2)cc1-n1cc(NC(=O)Nc2c(F)cccc2Cl)cn1	enzyme activity	inhibitor		10 µM	remaining activity	93.3%
Cn1cncc1C1=CN(c2ncnc3[nH]cnc23)CCS1	enzyme activity	inhibitor	radiometric	50 nM	inhibition	21.3%
Cc1c(C(=O)O)cc(-c2ccc(C3CCNCC3)cc2)c2ccc(-c3ccc(C(F)(F)F)cc3)cc12	binding		competition with immobilised ligand	1 µM	remaining binding	100%
COc1cc2ncnc(Nc3ccc(Oc4ccccc4)c(C)c3C)c2cc1OC	enzyme activity	inhibitor		1 µM	inhibition	-3%
Cc1nccc(COC(=O)N2C[C@@H]3[C@@H](CNC(=O)c4ccc5[nH]nnc5c4)[C@@H]3C2)n1	cell-free assay		competition with immobilised ligand	1 µM	remaining binding	100%
CCN(CC)c1ccc(C2=NNC(=O)CC2C)cc1[N+](=O)[O-] (stereo not shown)	enzyme activity	inhibitor		10 µM	remaining activity	14%
O=C(Nc1ccc(Oc2ccc(F)cc2)cc1)N1CCc2ncccc2[C@H]1c1ccc(F)cc1	cell-free assay		competition with immobilised ligand	1 µM	remaining binding	94%
FC(F)c1nc2ccccc2n1-c1nc(N2CCOCC2)nc(N2CCOCC2)n1	enzyme activity	inhibitor		10 µM	remaining activity	96%
Cc1nc(Cc2cccc(C(F)(F)F)c2)sc1-c1ccc(C(N)=O)nc1	cell-free assay		competition with immobilised ligand	1 µM	remaining binding	93%
CCN(CC)CCNC(=O)c1c(C)[nH]c(/C=C2\C(=O)Nc3ccc(F)cc32)c1C	cell-free assay			0.5 µM	remaining signal	20%
CN([C@@H]1CCc2c(CC(=O)O)c3ccccc3n2C1)S(=O)(=O)c1ccc(F)cc1	cell-free assay		competition with immobilised ligand	1 µM	remaining binding	100%
COc1cc(Cl)c(C(=O)N[C@@H](CN[C@H]2CC[C@@H](N)CC2)Cc2ccc(C#N)cc2)cc1-c1ccc(CN[C@H](C)c2ccc(C)cc2)o1	enzyme activity	inhibitor		1 µM	remaining activity	99%
Cc1cc(NC(=O)c2cccc3cc(-c4cccc5[nH]nc(N)c45)ccc23)ccc1F	enzyme activity	inhibitor		0.1 µM	activity vs control	76%
CNC(=O)c1cc(Oc2ccc(NC(=O)Nc3ccc(Cl)c(C(F)(F)F)c3)cc2)ccn1	enzyme activity	inhibitor		10 µM	inhibition	13%
CN(c1ncccc1CNc1nc(Nc2ccc3c(c2)CC(=O)N3)ncc1C(F)(F)F)S(C)(=O)=O	enzyme activity	inhibitor		1 µM	inhibition	49%
